Test results reported in ChEMBL document CHEMBL1154388.

Legend:
[1] = biological target: Metabotropic glutamate receptor 5 (Rattus norvegicus) (UniProt P31424); assay: Positive allosteric modulator activity at rat mGluR5 receptor expressed in HEK293 cells assessed as potentiation of glutamate-induced response at 30 uM relative to glutamate; type: cell-based
In short: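 In mGluR5-expressing HEK293A cells in the calcium mobilization assay, response amplitude with test compound present is expressed as a percentage of the maximal response to glutamate. Values are the average of n≥3.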

[2] = biological target: T1, Metabotropic glutamate receptor 5 (Rattus norvegicus, UniProt P31424); assay: Antagonist activity at rat mGluR5 expressed in HEK293 cells by calcium mobilization assay; type: functional, cell-based
T1 sequence (P31424 whole entry): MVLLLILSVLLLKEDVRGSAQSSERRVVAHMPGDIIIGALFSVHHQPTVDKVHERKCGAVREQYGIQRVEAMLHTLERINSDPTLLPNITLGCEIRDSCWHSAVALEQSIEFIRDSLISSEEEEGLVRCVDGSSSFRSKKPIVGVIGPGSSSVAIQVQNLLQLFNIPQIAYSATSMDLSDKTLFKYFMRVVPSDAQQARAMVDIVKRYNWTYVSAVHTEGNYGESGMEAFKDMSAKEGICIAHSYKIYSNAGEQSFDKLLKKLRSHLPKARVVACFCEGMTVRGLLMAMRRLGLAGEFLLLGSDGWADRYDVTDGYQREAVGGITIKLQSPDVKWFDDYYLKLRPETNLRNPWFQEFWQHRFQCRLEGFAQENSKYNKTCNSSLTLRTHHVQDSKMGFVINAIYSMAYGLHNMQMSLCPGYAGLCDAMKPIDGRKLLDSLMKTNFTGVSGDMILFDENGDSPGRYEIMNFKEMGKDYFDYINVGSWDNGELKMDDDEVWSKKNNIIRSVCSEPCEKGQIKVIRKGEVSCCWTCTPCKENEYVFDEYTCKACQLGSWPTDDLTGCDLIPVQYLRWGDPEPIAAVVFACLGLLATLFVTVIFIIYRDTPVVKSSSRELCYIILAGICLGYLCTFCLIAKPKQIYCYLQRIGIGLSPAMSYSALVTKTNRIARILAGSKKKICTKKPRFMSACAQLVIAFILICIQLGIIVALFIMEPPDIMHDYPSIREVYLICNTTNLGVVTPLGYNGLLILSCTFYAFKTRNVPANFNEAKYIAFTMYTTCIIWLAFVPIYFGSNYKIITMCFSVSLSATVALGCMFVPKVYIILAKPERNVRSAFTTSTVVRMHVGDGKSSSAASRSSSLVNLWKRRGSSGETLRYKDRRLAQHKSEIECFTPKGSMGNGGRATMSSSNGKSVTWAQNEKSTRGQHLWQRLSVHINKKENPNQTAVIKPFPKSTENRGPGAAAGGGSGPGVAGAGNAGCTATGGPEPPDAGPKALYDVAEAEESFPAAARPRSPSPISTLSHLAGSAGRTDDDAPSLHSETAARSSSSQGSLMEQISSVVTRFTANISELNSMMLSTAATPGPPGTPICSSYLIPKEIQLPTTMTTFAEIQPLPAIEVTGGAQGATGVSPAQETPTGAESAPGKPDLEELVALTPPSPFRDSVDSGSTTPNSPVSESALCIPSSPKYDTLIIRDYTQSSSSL
In short: (§1)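 Rat mGluR5 in HEK293A cells and rat mGluR1 in BHK cells were loaded with a Ca²⁺-sensitive fluorescent dye and washed. Compound was added 3 s after baseline and incubated for 140 s.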

[3] = biological target: T1, Metabotropic glutamate receptor 5; assay: (§2) Positive allosteric modulator activity at rat mGluR5 receptor expressed in HEK293 cells assessed as potentiation of glutamate-induced response; type: cell-based
[4] = biological target: Metabotropic glutamate receptor 5 (Rattus norvegicus) (UniProt P31424); assay: as §2; type: cell-based
[5] = biological target: Metabotropic glutamate receptor 1 (Rattus norvegicus, UniProt P23385); assay: Antagonist activity at rat mGluR1 expressed in BHK cells by calcium mobilization assay; type: functional, cell-based; in short: as §1
Chain of Metabotropic glutamate receptor 1 (P23385 whole entry): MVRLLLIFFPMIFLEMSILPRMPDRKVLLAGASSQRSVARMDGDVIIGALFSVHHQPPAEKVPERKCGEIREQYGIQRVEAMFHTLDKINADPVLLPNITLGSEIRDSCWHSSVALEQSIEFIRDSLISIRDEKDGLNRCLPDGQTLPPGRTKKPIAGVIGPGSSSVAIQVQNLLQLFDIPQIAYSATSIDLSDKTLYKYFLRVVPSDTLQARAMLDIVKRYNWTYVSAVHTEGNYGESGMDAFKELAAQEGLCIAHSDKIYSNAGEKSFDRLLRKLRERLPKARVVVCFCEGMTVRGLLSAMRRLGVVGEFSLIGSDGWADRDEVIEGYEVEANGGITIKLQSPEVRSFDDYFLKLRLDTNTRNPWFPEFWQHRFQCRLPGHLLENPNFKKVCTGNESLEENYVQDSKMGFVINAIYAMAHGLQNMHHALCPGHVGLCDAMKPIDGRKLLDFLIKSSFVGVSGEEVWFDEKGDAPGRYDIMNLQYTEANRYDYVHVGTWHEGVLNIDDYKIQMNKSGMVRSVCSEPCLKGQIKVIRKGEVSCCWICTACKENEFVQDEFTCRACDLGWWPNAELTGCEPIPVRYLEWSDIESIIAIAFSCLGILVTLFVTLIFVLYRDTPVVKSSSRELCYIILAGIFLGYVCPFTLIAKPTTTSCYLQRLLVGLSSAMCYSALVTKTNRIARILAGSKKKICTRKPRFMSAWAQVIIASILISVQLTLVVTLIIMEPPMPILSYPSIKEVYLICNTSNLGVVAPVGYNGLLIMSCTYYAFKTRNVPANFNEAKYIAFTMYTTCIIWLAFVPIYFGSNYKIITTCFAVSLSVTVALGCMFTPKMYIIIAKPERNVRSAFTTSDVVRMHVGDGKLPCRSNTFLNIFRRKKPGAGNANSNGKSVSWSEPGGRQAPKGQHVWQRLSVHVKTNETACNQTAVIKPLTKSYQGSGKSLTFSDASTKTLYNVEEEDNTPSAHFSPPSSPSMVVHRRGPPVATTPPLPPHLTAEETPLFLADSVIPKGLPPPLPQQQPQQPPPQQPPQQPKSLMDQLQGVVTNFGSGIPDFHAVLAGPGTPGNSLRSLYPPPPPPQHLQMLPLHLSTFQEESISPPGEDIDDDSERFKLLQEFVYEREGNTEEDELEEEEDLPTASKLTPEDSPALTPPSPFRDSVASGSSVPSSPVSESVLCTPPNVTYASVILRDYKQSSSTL

[6] = biological target: T1, Metabotropic glutamate receptor 5; assay: Displacement of [3H]3methoxy-5-(pyridin-2-ylethynyl)pyridine from rat mGluR5

Chain of Metabotropic glutamate receptor 5 (Rattus norvegicus) (P31424 21-1203 limits assumed): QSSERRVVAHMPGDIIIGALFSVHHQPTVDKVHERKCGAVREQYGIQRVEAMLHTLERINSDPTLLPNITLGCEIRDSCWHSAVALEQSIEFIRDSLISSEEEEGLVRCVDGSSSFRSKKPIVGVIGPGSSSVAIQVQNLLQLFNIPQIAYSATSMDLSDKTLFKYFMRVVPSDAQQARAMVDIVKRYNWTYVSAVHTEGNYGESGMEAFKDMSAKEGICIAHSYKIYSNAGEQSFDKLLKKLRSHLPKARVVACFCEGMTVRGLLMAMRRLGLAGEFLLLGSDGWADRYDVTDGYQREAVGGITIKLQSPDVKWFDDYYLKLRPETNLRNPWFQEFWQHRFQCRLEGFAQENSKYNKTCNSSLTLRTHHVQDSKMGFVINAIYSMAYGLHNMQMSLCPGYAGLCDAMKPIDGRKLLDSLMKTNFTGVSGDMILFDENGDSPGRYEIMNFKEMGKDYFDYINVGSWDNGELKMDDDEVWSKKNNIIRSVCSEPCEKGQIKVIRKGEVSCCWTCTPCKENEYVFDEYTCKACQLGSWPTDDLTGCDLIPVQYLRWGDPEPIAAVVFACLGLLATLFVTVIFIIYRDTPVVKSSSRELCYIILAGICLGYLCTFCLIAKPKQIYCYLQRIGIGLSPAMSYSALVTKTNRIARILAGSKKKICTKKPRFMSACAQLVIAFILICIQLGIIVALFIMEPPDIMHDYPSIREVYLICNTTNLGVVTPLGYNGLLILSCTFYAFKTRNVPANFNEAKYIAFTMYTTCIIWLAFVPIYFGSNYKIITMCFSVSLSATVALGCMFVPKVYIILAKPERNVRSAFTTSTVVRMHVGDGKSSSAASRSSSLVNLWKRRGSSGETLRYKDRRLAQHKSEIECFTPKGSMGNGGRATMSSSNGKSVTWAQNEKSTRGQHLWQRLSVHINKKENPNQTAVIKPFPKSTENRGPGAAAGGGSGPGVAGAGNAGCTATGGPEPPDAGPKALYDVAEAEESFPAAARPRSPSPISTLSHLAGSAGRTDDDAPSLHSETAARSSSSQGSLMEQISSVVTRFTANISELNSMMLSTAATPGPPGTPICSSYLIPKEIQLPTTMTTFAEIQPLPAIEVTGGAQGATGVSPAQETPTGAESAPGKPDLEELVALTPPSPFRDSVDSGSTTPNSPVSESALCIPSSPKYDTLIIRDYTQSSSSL

| Activity [1] [%] | IC50 [2] [µM] | SMILES | other results |
| --- | --- | --- | --- |
| 49 | > 10 | Brc1cccc(Oc2ncnc3ccc(Br)cc23)c1 |  |
| 14 | 6.57 | Clc1ccc2ncnc(Oc3cccc(Br)c3)c2c1 |  |
| 3.2 | 1.72 | FC(F)(F)c1cccc(Nc2ncnc3ccc(Br)cc23)c1 |  |
| 59 | > 10 | Clc1ccc2ncnc(NCCc3ccccc3)c2c1 |  |
|  | > 30 | Clc1cccc(CNc2ncnc3ccc(Cl)cc23)c1 |  |
| 0.9 | 0.311 | Fc1ccc2ncnc(Nc3cccc(Cl)c3)c2c1 |  |
|  | > 30 | Clc1cccc(CCNc2ncnc3ccc(Cl)cc23)c1 |  |
|  | > 30 | Clc1ccc2nccc(Nc3cccc(Br)c3)c2c1 |  |
|  | > 30 | Clc1ccc(CNc2ncnc3ccc(Cl)cc23)cc1 |  |
|  | > 30 | Clc1ccc2ncnc(NCc3ccccc3)c2c1 |  |
|  | > 30 | CN(c1cccc(Br)c1)c1ncnc2ccc(Br)cc12 |  |
| 56 | > 10 | Fc1cc(Cl)cc(Nc2ncnc3ccc(F)cc23)c1 |  |
| 1.2 | 0.246 | Cc1cccc(Nc2ncnc3ccc(Br)cc23)c1 |  |
|  | > 10 | Fc1ccc2ncnc(Nc3ccc(F)c(Cl)c3)c2c1 |  |
| 58 | > 10 | Fc1ccc2ncnc(Nc3ccccc3)c2c1 |  |
| 2.4 | 0.274 | O=[N+]([O-])c1ccc2ncnc(Nc3cccc(Cl)c3)c2c1 |  |
|  | > 30 | Clc1ccc(CCNc2ncnc3ccc(Cl)cc23)cc1 |  |
| 3.5 | 1.35 | Cc1cccc(Nc2ncnc3ccc(F)cc23)c1 |  |
| 42 | > 10 | Brc1ccc2ncnc(Nc3ccccc3)c2c1 |  |
| 5.4 | 4.33 | Brc1cccc(Nc2nccc3ccc(Br)cc23)c1 |  |

| Activity [1] [%] | IC50 [2] [µM] | SMILES | other results |
| --- | --- | --- | --- |
| 3.5 | 1.37 | N#Cc1cccc(Nc2ncnc3ccc(F)cc23)c1 |  |
|  | > 30 | Clc1ccc2ncnc(NCCc3ccccc3Cl)c2c1 |  |
|  | > 30 | Clc1ccc2ncnc(NCc3ccccc3Cl)c2c1 |  |
| 2.5 | 0.174 | Brc1cccc(Nc2ncnc3ccc(Br)cc23)c1 |  |
| 50 | > 10 | COc1cccc(Nc2ncnc3ccc(F)cc23)c1 |  |
|  |  | CCc1cccc(Nc2ncnc3ccc(F)cc23)c1 | EC50 [3]: > 10 µM; Activity [4]: 52% |
| 0.6 | 0.096 | Fc1ccc2ncnc(Nc3cccc(Br)c3)c2c1 | IC50 [5]: 713 nM; Ki [6]: 736 nM |
| 2.8 | 0.13 | Clc1cccc(Nc2ncnc3ccc(Cl)cc23)c1 |  |
| 31 | > 10 | Clc1ccc2ncnc(Nc3ccccc3)c2c1 |  |
| 8.8 | 1.97 | Fc1cccc(Nc2ncnc3ccc(Br)cc23)c1 |  |
| 35 | > 10 | N#Cc1ccc2ncnc(Nc3cccc(Cl)c3)c2c1 |  |
| 1.5 | 0.256 | Clc1cccc(Nc2ncnc3ccc(Br)cc23)c1 | IC50 [5]: 398 nM; Ki [6]: 116 nM |
| 5.2 | 3.72 | Fc1ccc2ncnc(Nc3cccc(Cl)c3F)c2c1 |  |
| 34 | > 10 | COc1cccc(Nc2ncnc3ccc(Br)cc23)c1 |  |
|  | > 30 | Brc1cccc(Sc2ncnc3ccc(Br)cc23)c1 |  |
|  | > 30 | Clc1ccc2ncnc(Sc3cccc(Br)c3)c2c1 |  |
|  | > 30 | CN(c1cccc(Br)c1)c1ncnc2ccc(Cl)cc12 |  |
| 32 | > 10 | Fc1ccc2ncnc(Nc3cccc(C(F)(F)F)c3)c2c1 |  |
| 13 | 1.51 | COc1ccc2ncnc(Nc3cccc(Cl)c3)c2c1 |  |
| 1.2 | 0.124 | Clc1ccc2ncnc(Nc3cccc(Br)c3)c2c1 | IC50 [5]: 955 nM; Ki [6]: 249 nM |
